Laboratory results: ChEMBL document CHEMBL1121448, “Adrenergic receptor agonists. Benzofuranylethanolamines” (1980)

Legend:
[1] = target: Beta-1 adrenergic receptor (Homo sapiens) (UniProt P08588); assay: Tested for antagonistic effect on heart rate against beta-1 adrenergic receptor in cat; format: functional, tissue-based; conditions: Felis catus, target entry is the homologue from another species
How it was run: (§1)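 Reserpinized, bilaterally vagotomized cats, pentobarbital-anesthetized (30 mg/kg ip, then 0.1 (mg/min)/kg infusion), artificially ventilated. Heart rate was recorded by cardiotachograph from carotid pressure. Hind-leg vascular resistance was read as perfusion pressure under constant-flow autoperfusion. Test compound was infused iv into the femoral vein for 10 min at 1.0 mL/min, in five stepwise raised concentrations.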

[2] = target: Beta-2 adrenergic receptor (Homo sapiens) (UniProt P07550); assay: Tested for agonistic effect on peripheral vascular resistance (PR) against beta-2 adrenergic receptor in cat; format: functional; conditions: Felis catus; target entry is the homologue from another species; how it was run: as §1
Felis catus = organism: Felis catus; assay: Intrinsic activity as percentage of heart rate (HR max) in cat was determined; format: functional; how it was run: as §1
[3] = target: Beta-1 adrenergic receptor (Homo sapiens) (UniProt P08588); assay: Tested for agonistic effect on heart rate against beta-1 adrenergic receptor in cat; format: functional, tissue-based; conditions: Felis catus, target entry is the homologue from another species; how it was run: as §1
[4] = target: Beta-2 adrenergic receptor (Homo sapiens) (UniProt P07550); assay: Tested for agonistic effect on peripheral vascular resistance (PR) against beta 2 adrenergic receptor in cat; format: functional; conditions: Felis catus; target entry is the homologue from another species; how it was run: as §1

Beta-1 adrenergic receptor (Homo sapiens), sequence (P08588 whole entry, looked up, the tested form may be a part): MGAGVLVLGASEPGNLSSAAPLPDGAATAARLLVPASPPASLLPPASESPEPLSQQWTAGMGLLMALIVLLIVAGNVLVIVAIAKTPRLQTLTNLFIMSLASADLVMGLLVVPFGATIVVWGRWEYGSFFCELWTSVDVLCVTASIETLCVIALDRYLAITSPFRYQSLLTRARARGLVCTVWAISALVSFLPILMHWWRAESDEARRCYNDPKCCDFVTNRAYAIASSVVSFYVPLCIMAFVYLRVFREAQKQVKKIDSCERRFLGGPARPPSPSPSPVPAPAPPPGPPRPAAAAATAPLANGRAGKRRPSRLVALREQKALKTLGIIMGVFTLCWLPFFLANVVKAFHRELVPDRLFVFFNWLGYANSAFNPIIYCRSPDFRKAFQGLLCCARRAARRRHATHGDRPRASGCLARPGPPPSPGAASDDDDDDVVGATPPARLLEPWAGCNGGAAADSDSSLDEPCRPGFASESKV
Beta-2 adrenergic receptor (Homo sapiens), sequence (P07550 whole entry, looked up): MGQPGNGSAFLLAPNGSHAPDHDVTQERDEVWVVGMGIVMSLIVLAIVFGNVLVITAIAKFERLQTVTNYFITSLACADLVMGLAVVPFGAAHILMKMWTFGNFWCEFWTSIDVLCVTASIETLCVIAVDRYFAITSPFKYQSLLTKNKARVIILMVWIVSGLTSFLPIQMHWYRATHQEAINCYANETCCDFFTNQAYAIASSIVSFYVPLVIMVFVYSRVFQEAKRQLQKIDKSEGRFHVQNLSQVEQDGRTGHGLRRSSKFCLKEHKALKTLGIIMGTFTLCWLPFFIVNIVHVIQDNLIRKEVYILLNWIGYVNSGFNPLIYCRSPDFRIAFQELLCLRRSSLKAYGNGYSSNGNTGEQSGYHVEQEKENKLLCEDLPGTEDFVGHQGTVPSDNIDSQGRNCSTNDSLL

Row | KB [2] [µM/kg] | KB [4] [µM/kg] | SMILES | KB [1] [µM/kg] | HR (Felis catus) [%] | KA [3] [µM/kg]
1 | 1.12 | – | CC(C)NCC(O)c1cc2cc(O)ccc2o1 (stereo not given) | 0.34 | 80 | 0.21
2 | – | – | CC(C)NC[C@H](O)COc1ccc(O)cc1 [PRENALTEROL] | – | 80 | 0.025
3 | – | 4.73 | CC(C)NCC(O)c1cc2ccc(O)cc2o1 (stereo not given) | 4.8 | 27 | 1.65
